This note sets out measurements from ChEMBL document CHEMBL1158479, “Synthesis and preliminary in vitro biological evaluation of 4-[(4-hydroxyphenyl)sulfanyl]but-3-en-2-one, a 4-mercaptophenol derivative designed as a novel bifunctional antimelanoma agent” (J Med Chem, 2009).

A short description of data set [1]: Cytotoxicity against mouse B16-F1 cells at 100 uM after 48 hrs by MTT assay relative to control. The data set is classed as functional.
Data set [2] is described as follows: Cytotoxicity against mouse B16-F1 cells at 100 uM after 48 hrs by MTT assay relative to control in presence of N-acetyl-L-cysteine. The data set is classed as functional. (In general: Formazan colour is commonly taken as a measure of viable cells.)
The nature of data set [3]: Cytotoxicity against mouse B16-F1 cells at 100 uM after 48 hrs by MTT assay relative to control in presence of 1-phenyl-2-thiourea. The data set is classed as functional.
The test system of data set [4] is glutathione S-transferase. Kind of data set: Stability assessed as half life at pH 8 in presence of rat glutathione S-transferase. The data set is classed as ADME.
The subject of data set [5] is glutathione S-transferase. Put plainly: Stability assessed as half life at pH 7.4 in presence of rat glutathione S-transferase. The data set is classed as ADME.
Data set [6] has as its system glutathione S-transferase. Put plainly: Stability assessed as half life in presence of rat glutathione S-transferase. The data set is classed as ADME.
In data set [7] the test system is glutathione S-transferase. Kind of data set: Stability assessed as half life at pH 7.4 in presence of rat glutathione S-transferase in liver cytosol. The data set is classed as physicochemical. A digest of the protocol: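 The GSH reaction was run at pH 7.4 with and without rat liver cytosol, which served as the glutathione S-transferase source. t1/2 was derived from the time course of reaction with GSH.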

A short description of data set [8]: Cytotoxicity against mouse B16-F1 cells after 48 hrs by MTT assay. The data set is classed as functional, cell-based.
Substrate in data set [9]: O=C(O)CSc1ccc(O)cc1
Kind of data set: (§1) Activity of mushroom tyrosinase assessed as o-quinone formation. The following applies: Agaricus bisporus. A digest of the protocol: (§2)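 Mushroom tyrosinase kinetics were run by measuring the initial rate of enzyme-catalyzed o-quinone formation over increasing substrate concentrations. Km and Vmax were derived from these rates, and kcat and kcat/Km were calculated from them.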

Substrate in data set [10]: COc1ccc(O)cc1
Described as §1. The note with it: Agaricus bisporus. The method, boiled down: as §2

Substrate in data set [11]: O=C(O)CCSc1ccc(O)cc1
The description is as §1. The following applies: Agaricus bisporus. A digest of the protocol: as §2

Substrate in data set [12]: O=C(O)CSc1ccc(O)cc1
Kind of data set: (§3) Ratio of Kcat to Km of mushroom tyrosinase. The note with it: Agaricus bisporus. A digest of the protocol:
as §2

Substrate in data set [13]: COc1ccc(O)cc1
Described as §3. The note with it: Agaricus bisporus. A digest of the protocol:
as §2

Substrate in data set [14]: O=C(O)CCSc1ccc(O)cc1
Described as §3. The note with it: Agaricus bisporus. A digest of the protocol: as §2

In the case of `COc1ccc(O)cc1` [MEQUINOL], the Activity came out at 61.3% in data set [1], 60% in data set [2] and 78.7% in data set [3].

For `CC(=O)/C=C\Sc1ccc(O)cc1`, the values for the half-life in data set [4], in data set [5] and in data set [6] were 18.4 min, 38.6 min and 7.24 min, respectively.

`Oc1ccc(SSc2ccc(O)cc2)cc1`: the half-life in data set [7] was less than 1 min. The Activity in data set [1] is 0.2%; in [2], 22.5%; in [3], 0%. This molecule returned a half-maximal inhibitory concentration (IC50) in data set [8] of 21.2 µM.

As for `CC(=O)/C=C/Sc1ccc(O)cc1`, the half-life amounted to 6.1 min in data set [4], 20.5 min in data set [5] and 2.2 min in [6].

B1: Tyrosinase (Agaricus bisporus), O42713 (protein)
chain: MSLIATVGPTGGVKNRLNIVDFVKNEKFFTLYVRSLELLQAKEQHDYSSFFQLAGIHGLPFTEWAKERPSMNLYKAGYCTHGQVLFPTWHRTYLSVLEQILQGAAIEVAKKFTSNQTDWVQAAQDLRQPYWDWGFELMPPDEVIKNEEVNITNYDGKKISVKNPILRYHFHPIDPSFKPYGDFATWRTTVRNPDRNRREDIPGLIKKMRLEEGQIREKTYNMLKFNDAWERFSNHGISDDQHANSLESVHDDIHVMVGYGKIEGHMDHPFFAAFDPIFWLHHTNVDRLLSLWKAINPDVWVTSGRNRDGTMGIAPNAQINSETPLEPFYQSGDKVWTSASLADTARLGYSYPDFDKLVGGTKELIRDAIDDLIDERYGSKPSSGARNTAFDLLADFKGITKEHKEDLKMYDWTIHVAFKKFELKESFSLLFYFASDGGDYDQENCFVGSINAFRGTAPETCANCQDNENLIQEGFIHLNHYLARDLESFEPQDVHKFLKEKGLSYKLYSRGDKPLTSLSVKIEGRPLHLPPGEHRPKYDHTQARVVFDDVAVHVIN
B1: the figures for the Michaelis constant (Km) in data set [9], in data set [10] and in data set [11] were 22.4 µM, 46.8 µM and 31.5 µM, respectively. Also, the kcat in [9] is 0.461 s⁻¹; in data set [10] it was 0.24 s⁻¹; in data set [11], 0.972 s⁻¹. The results for the kcat/Km in data set [12], in [13] and in data set [14] were 20600, 5140 and 31000, respectively.

In general, half-life refers to how long it takes for the measured level to halve. For orientation: IC50 means the midpoint of a concentration-inhibition curve. Low values mean inhibition by little substance, high ones a need for much substance. One may read the Km as the concentration of substrate that gives half-maximal velocity. A word on the kcat: it is the maximal rate divided by the concentration of active sites.
